≈ marks a conversion by molar mass, not a printed value.
Experiments:
[1] = Antitubercular activity against Mycobacterium tuberculosis H37Ra ATCC 25177 dormant stage infected in human THP1 cells measured on day 12 by nitrate reductase assay; type: functional, THP-1; details: ATCC 25177, 288 h
[2] = Antitubercular activity against Mycobacterium tuberculosis H37Ra ATCC 25177 active stage infected in human THP1 cells measured on day 8 by nitrate reductase assay; type: functional, THP-1; details: ATCC 25177, 192 h
[3] = Antitubercular activity against Mycobacterium tuberculosis H37Ra ATCC 25177 active stage measured on day 8 by XTT reduction menadione based two-fold dilution assay; type: functional; details: ATCC 25177, 192 h
Summary of the method: (§1)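 M. tuberculosis H37Ra ATCC 25177 was exposed to 0.7–100 μg/mL in two-fold steps (0.7, 1.5, 3.1 … 100). Active stage was read after 8 days and dormant stage after 12 days of incubation. Inhibition was read by XTT reduction menadione assay (XRMA), absorbance 470 nm. MIC90 is the concentration giving ≥90% inhibition (µg/mL).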

[4] = Antitubercular activity against Mycobacterium tuberculosis H37Ra ATCC 25177 dormant stage measured on day 12 by XTT reduction menadione based two-fold dilution assay; type: functional; details: ATCC 25177, 288 h; summary of the method: as §1
[5] = Antitubercular activity against Mycobacterium bovis BCG ATCC 35743 active stage measured on day 8 by nitrate reductase based two-fold dilution assay; type: functional, Mycobacterium bovis BCG str. ATCC 35743; details: Mycobacterium tuberculosis variant bovis BCG, ATCC 35743, 192 h
[6] = Antitubercular activity against Mycobacterium bovis BCG ATCC 35743 dormant stage measured on day 12 by nitrate reductase based two-fold dilution assay; type: functional, Mycobacterium bovis BCG str. ATCC 35743; details: Mycobacterium tuberculosis variant bovis BCG, ATCC 35743, 288 h
[7] = Cytotoxicity against human THP1 cells by MTT assay; type: toxicity, cell-based, THP-1; details: for GI50: THP1 cells; for GI90: thp-1
[8] = Cytotoxicity against human MCF7 cells by MTT assay; type: toxicity, cell-based; details: for GI50: MCF7 cells; for GI90: mcf7
[9] = Cytotoxicity against human HCT116 cells by MTT assay; type: toxicity, cell-based, HCT-116; details: for GI50: HCT116 cells; for GI90: hct-116
[10] = Selectivity index, ratio of GI50 for human MCF7 cells to MIC90 for Mycobacterium tuberculosis H37Ra ATCC 25177 active stage; type: toxicity, cell-based; details: read-out: Selectivity Index
Summary of the method: (§2)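 Cytotoxicity was measured on human MCF-7, HCT116 and THP-1 cells by MTT assay, with paclitaxel as reference. GI50 is the concentration inhibiting 50% of cell growth. The selectivity index is GI50 for the given cell line divided by MIC90 for the given mycobacterial strain and stage.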

[11] = Selectivity index, ratio of GI50 for human MCF7 cells to MIC90 for Mycobacterium tuberculosis H37Ra ATCC 25177 dormant stage; type: toxicity, cell-based; details: read-out: Selectivity Index
Summary of the method: (§3)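 Cytotoxicity was measured on human MCF-7, HCT116 and THP-1 cells by MTT assay, with paclitaxel as reference. The selectivity index is GI50 for the given cell line divided by MIC90 for the given mycobacterial strain and stage.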

[12] = Selectivity index, ratio of GI50 for human MCF7 cells to MIC90 for Mycobacterium bovis BCG ATCC 35743 active stage; type: toxicity, cell-based; details: read-out: Selectivity Index; summary of the method: as §2
[13] = Selectivity index, ratio of GI50 for human MCF7 cells to MIC90 for Mycobacterium bovis BCG ATCC 35743 dormant stage; type: toxicity, cell-based; details: read-out: Selectivity Index; summary of the method: as §3
[14] = Selectivity index, ratio of GI50 for human HCT116 cells to MIC90 for Mycobacterium tuberculosis H37Ra ATCC 25177 active stage; type: toxicity, cell-based, HCT-116; details: read-out: Selectivity Index; summary of the method: as §2
[15] = Selectivity index, ratio of GI50 for human HCT116 cells to MIC90 for Mycobacterium tuberculosis H37Ra ATCC 25177 dormant stage; type: toxicity, cell-based, HCT-116; details: read-out: Selectivity Index; summary of the method: as §3
[16] = Selectivity index, ratio of GI50 for human HCT116 cells to MIC90 for Mycobacterium bovis BCG ATCC 35743 active stage; type: toxicity, cell-based, HCT-116; details: read-out: Selectivity Index; summary of the method: as §2
[17] = Selectivity index, ratio of GI50 for human HCT116 cells to MIC90 for Mycobacterium bovis BCG ATCC 35743 dormant stage; type: toxicity, cell-based, HCT-116; details: read-out: Selectivity Index; summary of the method: as §3
[18] = Selectivity index, ratio of GI50 for human THP1 cells to MIC90 for Mycobacterium tuberculosis H37Ra ATCC 25177 active stage; type: toxicity, cell-based, THP-1; details: read-out: Selectivity Index; summary of the method: as §2
[19] = Selectivity index, ratio of GI50 for human THP1 cells to MIC90 for Mycobacterium tuberculosis H37Ra ATCC 25177 dormant stage; type: toxicity, cell-based, THP-1; details: read-out: Selectivity Index; summary of the method: as §3
[20] = Selectivity index, ratio of GI50 for human THP1 cells to MIC90 for Mycobacterium bovis BCG ATCC 35743 active stage; type: toxicity, cell-based, THP-1; details: read-out: Selectivity Index; summary of the method: as §2
[21] = Selectivity index, ratio of GI50 for human THP1 cells to MIC90 for Mycobacterium bovis BCG ATCC 35743 dormant stage; type: toxicity, cell-based, THP-1; details: read-out: Selectivity Index; summary of the method: as §3
Escherichia coli [22] = assay: Growth inhibition of Escherichia coli at 30 ug/ml; type: functional; details: read-out: GI
Escherichia coli [23] = assay: Growth inhibition of Escherichia coli at 10 ug/ml; type: functional; details: read-out: GI
Escherichia coli [24] = assay: Growth inhibition of Escherichia coli at 3 ug/ml; type: functional; details: read-out: GI
Summary of the method: (§4)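 Screened against Gram-negative E. coli and P. aeruginosa and Gram-positive S. aureus and B. subtilis. Compound was tested at 3 µg/ml, and the read-out is percent growth inhibition.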

Pseudomonas aeruginosa [25] = assay: Growth inhibition of Pseudomonas aeruginosa at 30 ug/ml; type: functional; details: read-out: GI
Pseudomonas aeruginosa [26] = assay: Growth inhibition of Pseudomonas aeruginosa at 10 ug/ml; type: functional; details: read-out: GI
Pseudomonas aeruginosa [27] = assay: Growth inhibition of Pseudomonas aeruginosa at 3 ug/ml; type: functional; details: read-out: GI; summary of the method: as §4
Staphylococcus aureus [28] = assay: Growth inhibition of Staphylococcus aureus at 30 ug/ml; type: functional; details: read-out: GI
Staphylococcus aureus [29] = assay: Growth inhibition of Staphylococcus aureus at 10 ug/ml; type: functional; details: read-out: GI
Staphylococcus aureus [30] = assay: Growth inhibition of Staphylococcus aureus at 3 ug/ml; type: functional; details: read-out: GI; summary of the method: as §4
Bacillus subtilis [31] = assay: Growth inhibition of Bacillus subtilis at 30 ug/ml; type: functional; details: read-out: GI
Bacillus subtilis [32] = assay: Growth inhibition of Bacillus subtilis at 10 ug/ml; type: functional; details: read-out: GI
Bacillus subtilis [33] = assay: Growth inhibition of Bacillus subtilis at 3 ug/ml; type: functional; details: read-out: GI; summary of the method: as §4

| SMILES | MIC90 [1] [µg/mL] | MIC90 [2] [µg/mL] | IC50 [3] [µg/mL] | MIC90 [3] [µg/mL] | IC50 [4] [µg/mL] | MIC90 [4] [µg/mL] | IC50 [5] [µg/mL] | MIC90 [5] [µg/mL] | IC50 [6] [µg/mL] | MIC90 [6] [µg/mL] | GI50 [7] [µg/mL] | GI90 [7] [µg/mL] | GI50 [8] [µg/mL] | GI90 [8] [µg/mL] | GI50 [9] [µg/mL] | GI90 [9] [µg/mL] | selectivity ratio [10] | selectivity ratio [11] | selectivity ratio [12] | selectivity ratio [13] | other results |
| --- | --- | --- | --- | --- | --- | --- | --- | --- | --- | --- | --- | --- | --- | --- | --- | --- | --- | --- | --- | --- | --- |
| C/C(=N\Nc1nc(-c2ccccc2)cs1)c1sc(-c2ccccc2)nc1C | 12 (≈ 30.7 µM) | 15.6 (≈ 39.9 µM) | 0.17 (≈ 0.435 µM) | 9.46 (≈ 24.2 µM) | 0.98 (≈ 2.51 µM) | 12.8 (≈ 32.7 µM) | 8.75 (≈ 22.4 µM) | 21.2 (≈ 54.3 µM) | 7.95 (≈ 20.4 µM) | 18.7 (≈ 47.9 µM) | > 100 | > 100 | > 100 | > 100 | > 100 | > 100 | 11 | 8 | 5 | 5 | selectivity ratio [14]: 11; selectivity ratio [15]: 8; selectivity ratio [16]: 5; selectivity ratio [17]: 5; selectivity ratio [18]: 11; selectivity ratio [19]: 8; selectivity ratio [20]: 5; selectivity ratio [21]: 5; inhibition of growth at 30 µg/mL (Escherichia coli [22]): 78.5%; inhibition of growth at 10 µg/mL (Escherichia coli [23]): 56.6%; inhibition of growth at 3 µg/mL (Escherichia coli [24]): 17.5%; inhibition of growth at 30 µg/mL (Pseudomonas aeruginosa [25]): 78.2%; inhibition of growth at 10 µg/mL (Pseudomonas aeruginosa [26]): 53.8%; inhibition of growth at 3 µg/mL (Pseudomonas aeruginosa [27]): 10.2%; inhibition of growth at 30 µg/mL (Staphylococcus aureus [28]): 77.2%; inhibition of growth at 10 µg/mL (Staphylococcus aureus [29]): 53.6%; inhibition of growth at 3 µg/mL (Staphylococcus aureus [30]): 11.6%; inhibition of growth at 30 µg/mL (Bacillus subtilis [31]): 75.5%; inhibition of growth at 10 µg/mL (Bacillus subtilis [32]): 50.1%; inhibition of growth at 3 µg/mL (Bacillus subtilis [33]): 4.82% |
| C/C(=N\Nc1nc(-c2ccc(Cl)cc2)cs1)c1sc(-c2ccccc2)nc1C | > 100 | > 100 | 0.12 (≈ 0.282 µM) | > 100 | 0.24 (≈ 0.565 µM) | > 100 | 17 (≈ 40 µM) | 77.8 (≈ 183 µM) | 26.6 (≈ 62.5 µM) | 83.7 (≈ 197 µM) | > 100 | > 100 | > 100 | > 100 | > 100 | > 100 | 1 | 1 | 1 | 1 | selectivity ratio [14]: 1; selectivity ratio [15]: 1; selectivity ratio [16]: 1; selectivity ratio [17]: 1; selectivity ratio [18]: 1; selectivity ratio [19]: 1; selectivity ratio [20]: 1; selectivity ratio [21]: 1; inhibition of growth at 30 µg/mL (Escherichia coli [22]): 89.7%; inhibition of growth at 10 µg/mL (Escherichia coli [23]): 80.4%; inhibition of growth at 3 µg/mL (Escherichia coli [24]): 69.1%; inhibition of growth at 30 µg/mL (Pseudomonas aeruginosa [25]): 90.6%; inhibition of growth at 10 µg/mL (Pseudomonas aeruginosa [26]): 80.3%; inhibition of growth at 3 µg/mL (Pseudomonas aeruginosa [27]): 67.7%; inhibition of growth at 30 µg/mL (Staphylococcus aureus [28]): 89.2%; inhibition of growth at 10 µg/mL (Staphylococcus aureus [29]): 79.3%; inhibition of growth at 3 µg/mL (Staphylococcus aureus [30]): 67.1%; inhibition of growth at 30 µg/mL (Bacillus subtilis [31]): 88.4%; inhibition of growth at 10 µg/mL (Bacillus subtilis [32]): 77.7%; inhibition of growth at 3 µg/mL (Bacillus subtilis [33]): 64.5% |
| CC(=O)O[C@H]1C(=O)[C@@]2(C)[C@H]([C@H](OC(=O)c3ccccc3)[C@]3(O)C[C@H](OC(=O)[C@H](O)[C@@H](NC(=O)c4ccccc4)c4ccccc4)C(C)=C1C3(C)C)[C@]1(OC(C)=O)CO[C@@H]1C[C@@H]2O [PACLITAXEL] | – | – | – | – | – | – | – | – | – | – | – | 5.814 (≈ 6.81 µM) | – | 0.075 (≈ 0.0878 µM) | – | 5.21 (≈ 6.1 µM) | – | – | – | – | – |

Reference: ChEMBL document CHEMBL3872252, “New bithiazolyl hydrazones: Novel synthesis, characterization and antitubercular evaluation” (Bioorg Med Chem Lett, 2017)
